Values after ≈ are worked out from the molar mass of the structure shown. Active and inactive are the calls of the source. The calls are words filed in the database; no cut-off is given here.
Legend:
[1] = biological target: T1, Replicase polyprotein 1ab (Severe acute respiratory syndrome coronavirus 2, UniProt P0DTD1); test: Inhibition of recombinant SARS CoV-2 PL protease incubated for 2 hrs followed by substrate addition and measured after 1 hr by fluorescence based analysis
SARS-CoV-2 [2] = test: Antiviral activity against SARS-CoV-2 NRC-03-nhCoV infected in african green monkey Vero E6 cells assessed as inhibition of viral growth pre-infected cells with virus for 1 hr followed by compound addition for 1 hr and measured after 72 hrs by crystal violet staining based analysis; assay type: functional, organism-based; details: Severe acute respiratory syndrome coronavirus 2, NRC-03-nhCoV, Vero C1008
[3] = Selectivity index, ratio of CC50 for African green monkey Vero E6 cells to IC50 for antiviral activity against SARS-CoV-2 NRC-03-nhCoV infected in african green monkey Vero E6 cells; assay type: toxicity, cell-based, Vero C1008; details: read-out: Ratio CC50/IC50
[4] = tested on: Middle East respiratory syndrome-related coronavirus; test: Antiviral activity against MERS-CoV NRCE-HKU270 infected in Vero E6 cells assessed as inhibition of viral growth; assay type: functional, organism-based; details: NRCE-HKU270, Vero C1008
[5] = biological target: T1, Replicase polyprotein 1ab; test: Inhibition of recombinant SARS CoV-2 PL protease assessed as deubiquitination activity using ubiquitinated fluorogenic as substrate incubated for 2 hrs followed by substrate addition for 1 hr by synergy TM HTX microplate reader analysis
[6] = Stability in CD-1 mouse liver microsomes assessed as half life at 1 uM in presence of NADPH by LC-MS-MS analysis; assay type: ADME, Microsome
[7] = Stability in CD-1 mouse liver microsomes assessed as compound remaining at 1 uM measured after 60 mins in absence of NADPH by LC-MS-MS analysis; assay type: ADME, Microsome; details: read-out: Stability
How it was run: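 Compound was incubated in liver microsomes without NADPH. Percent remaining was measured after 60 min.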

SARS-CoV-2 [8] = test: Antiviral activity against SARS CoV-2 HCoV-19/Egypt/NRC-1/2020 infected in human Caco-2 cells assessed as reduction in viral ORFb1 RNA expression at 20 ug/ml pre-infected with virus for 1 hr followed by cell addition for 1 hr and measured after 1 to 12 hrs by RT-PCR analysis; assay type: functional, organism-based; details: Severe acute respiratory syndrome coronavirus 2, dose 20.0 µg/ml, time 3-14 hrs
SARS-CoV-2 [9] = test: Antiviral activity against SARS CoV-2 HCoV-19/Egypt/NRC-1/2020 infected in human Caco-2 cells assessed as inhibition of ORFb1 RNA at 20 ug/ml pre-infected with virus for 1 hr followed by cell addition for 1 hr and measured after 1 to 12 hrs by RT-PCR analysis relative to control; assay type: functional; details: Severe acute respiratory syndrome coronavirus 2, HCoV-19/Egypt/NRC-1/2020, Caco-2, time 3-14 hrs
SARS-CoV-2 [10] = test: Antiviral activity against SARS CoV-2 infected in human Caco-2 cells assessed as reduction in INF-alpha expression at 20 ug/ml preincubated with cells for 24 hrs followed by viral infection and measured after 1 to 3 hrs by real-time PCR assay; assay type: functional, organism-based; details: Severe acute respiratory syndrome coronavirus 2, dose 20.0 µg/ml, time 25-28 hrs
[11] = Toxicity in Balb/c mouse assessed as effect on body weight loss at 25 to 100 mg/kg, ip administered as single dose measured upto 15 days; assay type: organism-based; details: in vivo, 360 h, dose 25-100 mg/kg, time < 15 day
[12] = Toxicity in Balb/c mouse assessed as effect on body weight loss at 12.5 to 25 mg/kg, ip administered as multiple dose measured upto 15 days; assay type: organism-based; details: in vivo, 360 h, dose 12.5-25 mg/kg, time < 15 day
How it was run: (§1)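 Female Balb/c mice were randomised to vehicle (0.5% DMSO in PBS) or 12.5 or 25 mg/kg intraperitoneally daily for 14 days, then followed 12 days after treatment. Body weight, haematology and blood chemistry were compared with vehicle controls; n = 3–5.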

[13] = Toxicity in Balb/c mouse assessed as change in histological variation in liver at 12.5 to 25 mg/kg by H and E staining based analysis; assay type: organism-based; details: in vivo, dose 12.5-25 mg/kg
How it was run: (§2)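 After the 14-day daily intraperitoneal dosing (12.5 or 25 mg/kg, female Balb/c), liver, kidney, spleen, heart and lung were fixed 24 h in 10% neutral-buffered formalin and paraffin-embedded. Sections of 4 μm were stained with H&E. Lesions were scored nil 0, mild 1, moderate 2, severe 3.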

[14] = Toxicity in Balb/c mouse assessed as change in histological variation in kidney at 12.5 to 25 mg/kg by H and E staining based analysis; assay type: organism-based; details: in vivo, dose 12.5-25 mg/kg; how it was run: as §2
[15] = Toxicity in Balb/c mouse assessed as change in histological variation in heart at 12.5 to 25 mg/kg by H and E staining based analysis; assay type: organism-based; details: in vivo, dose 12.5-25 mg/kg; how it was run: as §2
[16] = Toxicity in Balb/c mouse assessed as histological changes in liver by measuring toxicity score at 12.5 mg/kg by H and E staining based analysis; assay type: organism-based; details: in vivo; how it was run: as §2
[17] = Toxicity in Balb/c mouse assessed as histological changes in spleen by measuring toxicity score at 12.5 to 25 mg/kg by H and E staining based analysis; assay type: organism-based; details: in vivo, dose 12.5-25 mg/kg
[18] = Toxicity in Balb/c mouse assessed as histological changes in kidney by measuring toxicity score at 12.5 to 25 mg/kg by H and E staining based analysis; assay type: organism-based; details: in vivo, dose 12.5-25 mg/kg; how it was run: as §2
[19] = Toxicity in Balb/c mouse assessed as histological changes in heart by measuring toxicity score at 12.5 to 25 mg/kg by H and E staining based analysis; assay type: organism-based; details: in vivo, dose 12.5-25 mg/kg; how it was run: as §2
[20] = Toxicity in Balb/c mouse assessed as histological changes in lung by measuring toxicity score at 12.5 to 25 mg/kg by H and E staining based analysis; assay type: organism-based; details: in vivo, dose 12.5-25 mg/kg; how it was run: as §2
[21] = Toxicity in Balb/c mouse assessed as reduction in platelet population at 25 mg/kg; assay type: organism-based; details: in vivo
[22] = Toxicity in Balb/c mouse assessed as effect on ALT at 12.5 to 25 mg/kg; assay type: organism-based; details: in vivo, dose 12.5-25 mg/kg; how it was run: as §1
[23] = Toxicity in Balb/c mouse assessed as effect on AST at 12.5 to 25 mg/kg; assay type: organism-based; details: in vivo, dose 12.5-25 mg/kg; how it was run: as §1
[24] = Toxicity in Balb/c mouse assessed as effect on ALP at 12.5 to 25 mg/kg; assay type: organism-based; details: in vivo, dose 12.5-25 mg/kg; how it was run: as §1
[25] = Toxicity in Balb/c mouse assessed as effect on gamma GT at 12.5 to 25 mg/kg; assay type: organism-based; details: in vivo, dose 12.5-25 mg/kg; how it was run: as §1
[26] = Toxicity in Balb/c mouse assessed as effect on glucose at 12.5 to 25 mg/kg; assay type: organism-based; details: in vivo, dose 12.5-25 mg/kg; how it was run: as §1
[27] = Toxicity in Balb/c mouse assessed as effect on urea at 12.5 to 25 mg/kg; assay type: organism-based; details: in vivo, dose 12.5-25 mg/kg; how it was run: as §1
SARS-CoV-2 [28] = test: Antiviral activity against SARS- CoV-2 infected in Vero E6 cells assessed as viral adsorption pretreated with cells for 24 hrs followed by viral infection and measured after 1 hr by crystal violet staining based analysis relative to control; assay type: functional, Severe acute respiratory syndrome coronavirus 2; details: time 25 hrs
SARS-CoV-2 [29] = test: Antiviral activity against SARS- CoV-2 infected in Vero E6 cells assessed as viral replication pretreated with cells for 24 hrs followed by viral infection for 1 hr and measured after 1 hr by plaque assay relative to control; assay type: functional, Severe acute respiratory syndrome coronavirus 2; details: time 26 hrs
SARS-CoV-2 [30] = test: Antiviral activity against SARS- CoV-2 infected in Vero E6 cells assessed as virucidal activity pretreated with cells for 24 hrs followed by viral infection for 1 hr and measured after 1 hr by plaque assay relative to control; assay type: functional, Severe acute respiratory syndrome coronavirus 2; details: time 26 hrs

## COc1ccc2[nH]c3c(c2c1)C[C@]1(OC)CC[C@H]2c4[nH]c5ccccc5c4CCN2[C@@H]1C3
[1]
  IC50: 0.0912 µM
SARS-CoV-2 [2]
  IC50: 12.1 µg/mL (≈ 28.3 µM)
[3]
  selectivity ratio: 4.6
[4]
  IC50: 6.21 µg/mL (≈ 14.5 µM)
[5]
  IC50: 386 µM
[6]
  t1/2: > 1 h
[7]
  remaining at 1 h, 1 µM: 108%
SARS-CoV-2 [8]
  Activity: Active
SARS-CoV-2 [9]
  inhibition at 20 µg/mL: > 70%
SARS-CoV-2 [10]
  Activity: Active
[11]
  Activity: Non-Toxic
[12]
  Activity: Non-Toxic
[13]
  Activity: Non-Toxic
[14]
  Activity: Non-Toxic
[15]
  Activity: Non-Toxic
[16]
  Activity: 0
[17]
  Activity: 0
[18]
  Activity: 0
[19]
  Activity: 0
[20]
  Activity: 0
[21]
  Activity: Non-Toxic
[22]
  Activity: Non-Toxic
[23]
  Activity: Non-Toxic
[24]
  Activity: Non-Toxic
[25]
  Activity: Non-Toxic
[26]
  Activity: Non-Toxic
[27]
  Activity: Non-Toxic
SARS-CoV-2 [28]
  Activity: 2.5%
SARS-CoV-2 [29]
  Activity: 8.5%
SARS-CoV-2 [30]
  Activity: >90%
